# Most compounds without a hit are left out; they make up all but 2.3% or so of the library.
# Rpn11 inh – Rpn11 (human) deubiquitinase inhibition. AID 588493. hit rate 0.59% among 360,000. O00487. inhibition, % at 20 µM. human 26S proteasome, Ub4-pepOG fluorescence polarization; 20S core pre-blocked with epoxomicin;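 active = inhibition at 20 µM, scaled to each plate's controls, above about 33%, limit read from the data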
# HNF4A DNA FP – change in binding of human HNF4 alpha to DNA | P41235 | HNF4a-FITC DNA binding, fluorescence polarization, 1 h | activity change, % at 10 µM | hit rate 0.3% among 360,000 | AID 1224865; in the data active = activity change above about 30%, passing the limit was not always enough
# Target sequence (P41235 whole entry, looked up): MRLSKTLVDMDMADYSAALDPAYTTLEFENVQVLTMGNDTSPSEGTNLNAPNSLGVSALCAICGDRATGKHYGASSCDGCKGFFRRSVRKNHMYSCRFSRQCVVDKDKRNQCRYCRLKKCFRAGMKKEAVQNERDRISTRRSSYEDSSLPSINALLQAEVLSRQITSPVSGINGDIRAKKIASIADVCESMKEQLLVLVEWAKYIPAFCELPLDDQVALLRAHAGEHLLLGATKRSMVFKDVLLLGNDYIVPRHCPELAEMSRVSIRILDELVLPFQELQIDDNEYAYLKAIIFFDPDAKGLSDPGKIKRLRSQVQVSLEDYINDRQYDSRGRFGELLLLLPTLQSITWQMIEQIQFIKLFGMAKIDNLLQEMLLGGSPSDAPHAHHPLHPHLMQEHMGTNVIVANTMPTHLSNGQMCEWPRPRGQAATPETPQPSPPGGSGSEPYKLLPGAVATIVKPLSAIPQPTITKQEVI
# CSN inh – blocks human CSN-mediated cullin deneddylation; inhibition, % at 12.5 µM; Purified CSN, SCF-Nedd8-OG deneddylation, fluorescence polarization; hit rate 0.38% among 360,000; Q92905; AID 651999;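 active = pattern-corrected inhibition above about 35%, with an unprinted fluorescence ratio check between 0.5 and 1.5, limit read from the data, passing the limit was not always enough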;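 also: 0% = enzyme with substrate and 100% = substrate without enzyme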
#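 Material: purified human Csn5 enzyme expressed in HEK293T cells / Medium: Tris buffer pH 7.5, NaCl, DTT, Tween-20, trehalose, ovalbumin / Compound dosing: 12.5 µM single point / Schedule: 90 min incubation of compound, enzyme and substrate at room temperature / Signal: fluorescence polarization of the substrate / Control set: no-enzyme wells high, enzyme-with-substrate wells low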
# TPT1 inhibitor – blocks Candida albicans tRNA 2'-phosphotransferase; inhibition, % at 5 µM; recombinant caTPT1, FP RNA substrate dephosphorylation; AID 1962; hit rate 0.81% among 300,000;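 active = inhibition above the mean of all tested compounds plus 3 SD, set per screening campaign, cut at about 24% in these data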;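 also: plate controls were DMSO alone for no effect and ferristatin control at 100 nM for full effect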
# Myeloid diff MLP – promotes myeloid progenitor differentiation; ER-HoxA9 myeloid progenitors, lysozyme-GFP differentiation, flow cytometry; calls only at 10 µM; hit rate 1% among 360,000;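 active = normalized GFP-positive differentiation at or above the plate's own cutoff, the solvent-only control mean plus 3 SD; inconclusive = no clear call, values can overlap the other calls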;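 also: cells exposed to compound for four days before flow analysis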
# Rpn11 inh conf – confirmation of human proteasome Rpn11 inhibitors; hit rate 29% among 1,900; purified human 26S proteasome, Ub4-pepOG fluorescence polarization; proteasome pretreated with epoxomicin; shares compounds with Rpn11 inh; inhibition, % at 20 µM; AID 602318
# MMP-2 inh – counter-screen for RPN11 inhibitors: inhibition of human MMP-2; shares compounds with Rpn11 inh; hit rate 4% among 1,900; inhibition, % at 20 µM; AID 602330; recombinant MMP-2, FRET peptide cleavage fluorescence;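 also: human MMP-2 activated beforehand with APMA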
# Thrombin FP – blocks bovine thrombin, flagging nonselective RPN11 hits; AID 602333; bovine thrombin cleavage of Ub4-pepOG, fluorescence polarization; inhibition, % at 20 µM; shares compounds with Rpn11 inh; hit rate 13% among 1,900;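 active = mean inhibition at least 40% at 20 µM, or signal 3 deviations below plate average, so some actives read negative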;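 also: plate controls were thrombin with DMSO for no effect and buffer wells lacking thrombin for full effect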
# An asterisk follows results filed as active; i = inactive; ? = inconclusive; · = no result given; + = active, no number. Rule as the data show it, unless noted: active = inhibition above about 40%; inactive = the rest.
SMILES,Rpn11 inh,HNF4A DNA FP,CSN inh,TPT1 inhibitor,Myeloid diff MLP,Rpn11 inh conf,MMP-2 inh,Thrombin FP
CCOc1ccc(CCNC(=O)c2nnn(CC(=O)Nc3ccc(C)cc3)c2N)cc1OCC,84*,4,1,0,?,87*,-6,2
CCOC(=O)c1sc(NC(=O)/C=C/c2c(F)cccc2Cl)nc1C,48*,34*,-4,0,i,0,12,8
O=S1(=O)N=C(N2CCN(Cc3ccc4c(c3)OCO4)CC2)c2ccccc21,7,0,-1,1,i,·,·,·
N#Cc1c(C(F)(F)F)cc(-c2ccc(Cl)c(Cl)c2)nc1SCCN1CCOCC1,52*,4,5,3,i,17,-17,38
NC(=S)NNc1ccnc2cc(Cl)ccc12,0,1,8,5,i,·,·,·
COCCN(CC(=O)NC1CCCCC1)C(=O)CCCC(=O)Nc1ccccn1,6,-6,-2,3,i,·,·,·
Cc1ccc(S(=O)(=O)Nc2cc(Cl)c(O)c3ncccc23)cc1,72*,0,-3,1,i,76*,52*,9
CCCCOc1ccc(C(=O)NNC(=O)c2cnccn2)cc1OC,10,0,0,·,i,·,·,·
CCOC(=O)/C=c1\s/c(=C\c2ccc(C(F)(F)F)cc2)c(=O)n1CC(=O)NCc1ccco1,49*,10,12,23,i,36,-29,38
O=C1CSC(=S)N1N=Cc1ccc(Cl)s1,59*,36,13,·,i,41*,31,37
COC(=O)C[C@H]1CC[C@H](NC(=O)c2cccc(F)c2)[C@@H](CO)O1,·,3,3,·,i,·,·,·
N#CCC(=O)c1ccccc1Oc1ccc(Cl)cc1,65*,1,-2,1,i,10,18,12
CC(C)Cc1ccc(-c2cc3nc(NCCc4ccc(S(N)(=O)=O)cc4)ccn3n2)cc1,11,6,-2,·,i,·,·,·
COc1ccc(-c2cc(C(=O)Nc3cc(Cl)ccc3O)no2)cc1,51*,5,5,2,i,12,-7,-5
COCCOC(=O)C1=C(C)NC(=O)NC1c1c(OC)ncnc1OC (stereo not drawn),164*,-1,3,2,i,-11,-6,-10
O=C(Cc1c[nH]c2ccccc12)N1CCN(S(=O)(=O)c2ccc(Cl)cc2)CC1,4,0,-3,·,i,·,·,·
COc1ccccc1N1CCN(Cc2cc(=O)c(OCC#N)co2)CC1,-3,-2,-1,-2,i,·,·,·
COc1ccc(/C=C/C(=O)Nc2ccc(OC)cc2[N+](=O)[O-])cc1,44*,11,10,3,i,39,-20,14
Cc1ccc2nc(NCCCO)[nH]c2c1,41*,-5,-1,-3,i,-11,-35,-19
COCCn1c(SCc2nc3scc(-c4ccc(Cl)cc4)c3c(=O)[nH]2)nnc1-c1cccc(C)c1,50*,15,-1,1,i,24,-9,4
O=C(COC(=O)c1ccc2c(c1)OCCO2)NC1CCCCC1,8,8,2,·,i,·,·,·
CCCCCCCCCC[N+](C)(C)CC/C=C1/c2ccccc2Sc2ccc(Cl)cc21,48*,10,9,0,i,38,-2,1
Cc1nc(C(F)(F)F)nc(Nc2ccc(Br)cc2)c1C#N,-3,0,1,-5,i,·,·,·
COc1ccc(-n2nc3c(N4CCC(C(=O)NCc5ccccc5C)CC4)nnc(C)c3c2C)cc1,74*,11,117*,5,i,34,-331,17
COc1ccc(C(C)(NC(C)=O)c2nc(-c3cc(F)cc(F)c3)cs2)cc1 (stereo not drawn),3,-6,-2,·,i,·,·,·
SMILES,Rpn11 inh,HNF4A DNA FP,CSN inh,TPT1 inhibitor,Myeloid diff MLP,Rpn11 inh conf,MMP-2 inh,Thrombin FP
Cc1ccc(C(=O)N/C(=C\c2ccc(-c3cccc([N+](=O)[O-])c3)o2)C(=O)NCCCN(C)C)cc1,-4,-2,-1,-3,i,·,·,·
COc1ccc(Nc2nc3ccc(C)cc3cc2C#N)c(OC)c1,42*,-18,2,-3,i,-12,-15,-13
CCOc1cc(/C=C2\SC(=S)N(NS(=O)(=O)c3ccc(C)cc3)C2=O)ccc1O,85*,14,32,18,i,69*,18,57*
O=S(=O)(/C=C/C=C/S(=O)(=O)c1ccccc1)c1ccccc1,0,2,3,·,·,·,·,·
CC(C)(C)c1ccc(O)c(N=Cc2cc(Br)ccc2O)c1,21,16,16,3,i,·,·,·
Cc1cc(C)n(C(=O)CNC(=O)c2ccc(Cl)cc2Cl)n1,-1,1,-5,0,i,·,·,·
CC(/C=C1\SC(=S)N(NC(=O)c2ccncc2)C1=O)=C\c1ccccc1,5,1,2,0,i,·,·,·
COc1ccc(/C=C2\Sc3ccc(C(=O)NCCN4CCCCCC4)cc3N(C)C2=O)cc1,42*,21,8,-2,i,40,-82,31
O=C(CN(C1CCCCC1)S(=O)(=O)c1ccccc1)N1CCCC1,37*,14,1,0,i,-2,-4,-8
COCCN1C(=O)CCC1(C)C(=O)NC1CCCC1 (stereo not drawn),4,6,-1,·,i,·,·,·
Cc1ccccc1C(=O)N1CCN(c2ccc(NC(=O)c3ccccc3[N+](=O)[O-])cc2)CC1,-10,0,-4,-3,i,·,·,·
CC(=O)NC(c1ccccc1)c1nc(-c2ccc(Cl)cc2)cs1 (stereo not drawn),1,1,-3,·,i,·,·,·
FC(F)Oc1ccc(NC(=S)NNc2ccnc3cc(Cl)ccc23)cc1,50*,39,11,3,i,84*,39,+
COCCn1c(N)c(C(=O)NCc2cccs2)c2nc3ccccc3nc21,8,1,14,7,i,·,·,·
